Reference: PMC6139428 (Molecular Nutrition & Food Research, 2017)
Entries after “also recorded” stand apart in the source; their conditions may differ.

Key:
[1] = Nutrikinetics of isoflavone metabolites in serum after oral boiled soybean; type: in vivo, mice (C57BL/6); conditions: for serum concentration, CGJ‐treated compared with BS‐treated / bioavailability, CGJ‐treated compared to BS‐treated (unfermented soybean): OVX mice; for serum concentration, CGJ‐treated compared with BS‐treated: relative peak area; for concentration based on area‐under‐the‐curve analysis: all groups; for detection in pooled serum samples: pooled serum of sham and OVX groups after BS or CGJ, UPLC–QTOF‐MS; for AUC(0–24h), CGJ administered versus BS administered: OVX groups; for bioavailability, CGJ‐treated compared to BS‐treated (unfermented soybean): abstract does not name the group; for AUC, CGJ treatment versus BS treatment: sham group
MC3T3‐E1 cells [2] = test: Alkaline phosphatase; type: cell-based; conditions: for ALP activity: 0.1–0 5 μ M, 6 days differentiation; for osteoblastogenesis: abstract summary
Summary of the method: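 MC3T3‐E1 subclone 4 cells were kept in αMEM without L‐ascorbic acid and seeded at 2 × 10^4 cells/well. Differentiation was induced with 50 μg mL–1 L‐ascorbic acid and 10 mM β‐glycerophosphate plus test compound for 6 days. Cells were PBS‐washed and lysed in 0.2% Triton X‐100, and ALP was read with a pNPP kit. Means ± SD, n = 3, three independent experiments, tested against the control group.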

MC3T3‐E1 cells [3] = test: Mineralization assay; type: cell-based; conditions: 21‐day incubation
Summary of the method: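 MC3T3‐E1 cells were differentiated with test compound and incubated 21 days. Cells were washed, fixed in 4% formalin and stained with 2% Alizarin Red S. Bound stain was solubilized in 10% […] in 10 mM sodium phosphate and absorbance read at 562 nm. Means ± SD, n = 3, three independent experiments, tested against the control group.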

RAW 264.7 cells = test: RANKL‐induced bone resorption activity; type: cell-based; conditions: abstract summary
Summary of the method: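 RAW 264.7 macrophages were grown in DMEM and seeded. Medium was replaced with RANKL‐containing differentiation medium plus test compound, then held 5 days without medium change. Bone resorption activity was measured with a commercial bone resorption assay kit. Means ± SD, n = 3, three independent experiments, tested against the control group.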

Compound | serum concentration, CGJ‐treated compared with BS‐treated [1] | ALP activity (MC3T3‐E1 cells [2]) | concentration based on area‐under‐the‐curve analysis [1] | detection in pooled serum samples [1] | also measured
COc1ccc(-c2coc3cc(O)ccc3c2=O)cc1 [Formononetin] | higher in BS‐treated | stimulated ALP activity |  |  | 
Dihydrodaidzein sulfate | higher concentrations |  | high concentrations |  | 
O=c1c(-c2ccc(O)cc2)coc2cc(O[C@@H]3O[C@H](CO)[C@@H](O)[C@H](O)[C@H]3O)cc(O)c12 [Genistin] |  |  |  | not detected | 
Methyl caffeic acid | higher in BS‐treated |  |  |  | 
O=C(O)/C=C/c1ccc(O)c(O)c1 [Caffeic acid] | higher in BS‐treated | stimulated ALP activity |  |  | mineralization, calcium deposition by ARS staining (MC3T3‐E1 cells [3]): Extensive calcium deposition
O=C(O)c1ccc(O)cc1 [4‐hydroxybenzoic acid, 4‐Hydroxybenzoic acid] | higher in BS‐treated |  |  |  | 
O=c1c(-c2ccc(O)cc2)coc2cc(O[C@@H]3O[C@H](CO)[C@@H](O)[C@H](O)[C@H]3O)ccc12 [Daidzin] |  |  |  | not detected | 
O=c1c(-c2ccc(OS(=O)(=O)O)cc2)coc2cc(O)cc(O)c12 [Genistein 4′‐sulfate] | higher concentrations | stimulated ALP activity | high concentrations |  | AUC(0–24h), CGJ administered versus BS administered [1]: significantly higher; osteoblastogenesis (MC3T3‐E1 cells [2]): promote osteoblastogenesis; mineralization, calcium deposition by ARS staining (MC3T3‐E1 cells [3]): Extensive calcium deposition; osteoclast formation (RAW 264.7 cells): inhibit osteoclast formation
O=c1c(-c2ccc(O)cc2)coc2cc(O)cc(O)c12 [Genistein] | higher concentrations; also recorded: significantly higher |  | high concentrations | detected | AUC(0–24h), CGJ administered versus BS administered [1]: significantly higher; bioavailability, CGJ‐treated compared to BS‐treated (unfermented soybean) [1]: enhances; AUC, CGJ treatment versus BS treatment [1]: significantly higher
O=C(O)[C@H]1O[C@@H](Oc2ccc3c(c2)OC[C@H](c2ccc(O)cc2)C3)[C@H](O)[C@@H](O)[C@@H]1O [Equol 7‐glucuronide] | higher concentrations | stimulated ALP activity | high concentrations |  | bioavailability, CGJ‐treated compared to BS‐treated (unfermented soybean) [1]: enhances; also recorded: higher bioavailability; osteoblastogenesis (MC3T3‐E1 cells [2]): promote osteoblastogenesis; mineralization, calcium deposition by ARS staining (MC3T3‐E1 cells [3]): Extensive calcium deposition; osteoclast formation (RAW 264.7 cells): inhibit osteoclast formation
COc1cc2c(=O)c(-c3ccc(O)cc3)coc2cc1O [Glycitein] |  |  |  | detected | 
O=c1c(-c2ccc(O)cc2)coc2cc(O)ccc12 [Daidzein] | significantly higher |  | high concentrations |  | AUC, CGJ treatment versus BS treatment [1]: significantly higher
